Experimental data gathered from unrelated publications.
Target: Testis-specific serine/threonine-protein kinase 2 (TSSK2, Homo sapiens, UniProt Q96PF2)
One construct used (Q96PF2 1-358): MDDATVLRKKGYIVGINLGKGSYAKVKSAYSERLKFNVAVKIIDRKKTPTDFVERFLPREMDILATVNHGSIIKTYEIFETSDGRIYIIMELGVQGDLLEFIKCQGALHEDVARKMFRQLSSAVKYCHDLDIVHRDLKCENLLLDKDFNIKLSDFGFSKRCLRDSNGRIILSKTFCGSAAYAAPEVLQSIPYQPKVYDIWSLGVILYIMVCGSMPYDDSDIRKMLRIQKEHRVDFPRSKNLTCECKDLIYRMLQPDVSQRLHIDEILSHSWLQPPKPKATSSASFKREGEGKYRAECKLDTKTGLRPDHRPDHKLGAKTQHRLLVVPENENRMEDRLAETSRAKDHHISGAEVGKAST

| SMILES | test | setting | measurement | value |
| --- | --- | --- | --- | --- |
| CCCOc1ccc(OC)c(F)c1C(=O)c1ccc(C(=O)N[C@@H]2CNC[C@H]2NC(=O)c2ccc3[nH]ncc3c2)cc1 | enzyme activity, inhibitor | 10 µM | remaining activity | 87% |
| CC(C)(C)c1nc(-c2cccc(NS(=O)(=O)c3c(F)cccc3F)c2F)c(-c2ccnc(N)n2)s1 | enzyme activity, inhibitor, radiometric | 1 µM | remaining activity | 86% |
| CNc1cccc2cc(C(=O)Nc3ccc(C(=O)O)cc3)c(=O)[nH]c12 | enzyme activity, inhibitor | 10 µM | inhibition | 3.4% |
| O=C(Nc1cnn(-c2csc(C(=O)NC3COC3)c2)c1)Nc1ccccc1Cl | enzyme activity, inhibitor | 5 µM | remaining activity | 91.5% |
| CNC(=O)c1cc(Oc2ccc(NC(=O)Nc3ccc(Cl)c(C(F)(F)F)c3)cc2)ccn1 | enzyme activity, inhibitor | 10 µM | inhibition | -1% |
| Cc1cc(NC(=O)c2cccc3cc(-c4cccc5[nH]nc(N)c45)ccc23)ccc1F | enzyme activity, inhibitor | 0.1 µM | activity vs control | 99% |
| Cc1ccc(Nc2nccc(N(C)c3ccc4c(C)n(C)nc4c3)n2)cc1S(N)(=O)=O | enzyme activity, inhibitor | 0.3 µM | inhibition | 0% |
| N#CCCc1ccc2c(c1)-c1[nH]c3ccc([N+](=O)[O-])cc3c1CC(=O)N2 | cell-free assay | 0.5 µM | remaining signal | 78.7% |
| CCOc1cc(-c2nncn2C)ccc1Nc1ncc2cc(C)nc(NCC(C)(C)C)c2n1 | enzyme activity, inhibitor, FRET | 1 µM | inhibition | < 15% |
| CCN(CC)c1ccc(C2=NNC(=O)CC2C)cc1[N+](=O)[O-] (centres unmarked) | enzyme activity, inhibitor | 10 µM | remaining activity | 96% |
| COc1cc2ncnc(Nc3ccc(Oc4ccccc4)c(C)c3C)c2cc1OC | enzyme activity, inhibitor | 1 µM | inhibition | 3% |
| Cc1ccc(NC(=O)c2ccc(C)c(C(F)(F)F)c2)cc1C#Cc1nn(C2CCC(O)CC2)c2ncnc(N)c12 (centres unmarked) | cell-free assay | 10 µM | remaining signal | 96% |
| CCN(CC)CCNC(=O)c1c(C)[nH]c(/C=C2\C(=O)Nc3ccc(F)cc32)c1C | enzyme activity, inhibitor | 0.3 µM | inhibition | 0% |
| CC(C)(O)[C@H]1CC[C@H](Nc2ccc3ncc(-c4cccc(C(F)(F)F)c4)n3n2)CC1 | enzyme activity, inhibitor | 1 µM | remaining activity | 101% |
